Columns and labels:
Format in all cases: functional
Staphylococcus aureus [1] = assay: Antibacterial activity against Staphylococcus aureus at 20 ug/ml by agar plate diffusion technique; details: read-out: IZ
Candida albicans [2] = assay: Antifungal activity against Candida albicans at 10 ug/ml by paper disc method; details: read-out: IZ
Rattus norvegicus [3] = assay: Antiinflammatory activity in Wistar Albino rat assessed as inhibition of carrageenan-induced paw oedema at 20 mg/kg after 3 hrs relative to control
Outline: (§1)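 Wistar albino rats, 150–200 g, six per group, dosed orally with a 20 mg/kg suspension; control gets 0.1 ml 1% gum acacia. After 30 min, 0.1 ml 1% carrageenan in saline is injected subplantar into the right hind paw. Paw volume is read by plethysmograph at 0–4 h. Inhibition = 100(1 − Vtest/Vcontrol) on mean volume increase.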

Aspergillus niger [4] = assay: Antifungal activity against Aspergillus niger at 30 ug/ml by paper disc method; details: read-out: IZ
Pseudomonas aeruginosa [5] = assay: Antibacterial activity against Pseudomonas aeruginosa at 20 ug/ml by agar plate diffusion technique; details: read-out: IZ
Candida albicans [6] = assay: Antifungal activity against Candida albicans at 20 ug/ml by paper disc method; details: read-out: IZ
Bacillus subtilis [7] = assay: Antibacterial activity against Bacillus subtilis at 10 ug/ml by agar plate diffusion technique; details: read-out: IZ
Staphylococcus aureus [8] = assay: Antibacterial activity against Staphylococcus aureus at 30 ug/ml by agar plate diffusion technique; details: read-out: IZ
Aspergillus niger [9] = assay: Antifungal activity against Aspergillus niger at 10 ug/ml by paper disc method; details: read-out: IZ
Bacillus subtilis [10] = assay: Antibacterial activity against Bacillus subtilis at 20 ug/ml by agar plate diffusion technique; details: read-out: IZ
Mus musculus [11] = assay: Analgesic activity in Swiss mouse assessed as increase in reaction time at 20 mg/kg, po after 90 mins by Eddy's hot plate technique
Outline: (§2)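 Swiss mice of either sex, 25–35 g, placed one at a time on a hot plate held at 55 °C. End point is paw licking or jumping, whichever comes first, with a 15 s cut-off to avoid paw injury. Reaction time is recorded and reported as percent increase in reaction time.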

Mus musculus [12] = assay: Analgesic activity in Swiss mouse assessed as increase in reaction time at 20 mg/kg, po after 30 mins by Eddy's hot plate technique; outline: as §2
Candida albicans [13] = assay: Antifungal activity against Candida albicans at 30 ug/ml by paper disc method; details: read-out: IZ
Pseudomonas aeruginosa [14] = assay: Antibacterial activity against Pseudomonas aeruginosa at 30 ug/ml by agar plate diffusion technique; details: read-out: IZ
Escherichia coli [15] = assay: Antibacterial activity against Escherichia coli at 20 ug/ml by agar plate diffusion technique; details: read-out: IZ
Rattus norvegicus [16] = assay: Antiinflammatory activity in Wistar Albino rat assessed as inhibition of carrageenan-induced paw oedema at 20 mg/kg after 1 hr relative to control; outline: as §1
Aspergillus niger [17] = assay: Antifungal activity against Aspergillus niger at 20 ug/ml by paper disc method; details: read-out: IZ
Escherichia coli [18] = assay: Antibacterial activity against Escherichia coli at 10 ug/ml by agar plate diffusion technique; details: read-out: IZ
Bacillus subtilis [19] = assay: Antibacterial activity against Bacillus subtilis at 30 ug/ml by agar plate diffusion technique; details: read-out: IZ
Rattus norvegicus [20] = assay: Antiinflammatory activity in Wistar Albino rat assessed as inhibition of carrageenan-induced paw oedema at 20 mg/kg after 2 hrs relative to control; outline: as §1
Staphylococcus aureus [21] = assay: Antibacterial activity against Staphylococcus aureus at 10 ug/ml by agar plate diffusion technique; details: read-out: IZ
Pseudomonas aeruginosa [22] = assay: Antibacterial activity against Pseudomonas aeruginosa at 10 ug/ml by agar plate diffusion technique; details: read-out: IZ
Rattus norvegicus [23] = assay: Antiinflammatory activity in Wistar Albino rat assessed as inhibition of carrageenan-induced paw oedema at 20 mg/kg after 4 hrs relative to control; outline: as §1
Mus musculus [24] = assay: Analgesic activity in Swiss mouse assessed as increase in reaction time at 20 mg/kg, po after 60 mins by Eddy's hot plate technique; outline: as §2
Escherichia coli [25] = assay: Antibacterial activity against Escherichia coli at 30 ug/ml by agar plate diffusion technique; details: read-out: IZ

Row | SMILES | zone of inhibition at 20 µg/mL (Staphylococcus aureus [1]) [mm] | zone of inhibition at 10 µg/mL (Candida albicans [2]) [mm] | inhibition in vivo at 20 mg/kg (Rattus norvegicus [3]) [%] | zone of inhibition at 30 µg/mL (Aspergillus niger [4]) [mm] | zone of inhibition at 20 µg/mL (Pseudomonas aeruginosa [5]) [mm] | zone of inhibition at 20 µg/mL (Candida albicans [6]) [mm] | zone of inhibition at 10 µg/mL (Bacillus subtilis [7]) [mm] | zone of inhibition at 30 µg/mL (Staphylococcus aureus [8]) [mm] | zone of inhibition at 10 µg/mL (Aspergillus niger [9]) [mm] | zone of inhibition at 20 µg/mL (Bacillus subtilis [10]) [mm] | Activity (Mus musculus [11]) [%] | zone of inhibition at 30 µg/mL (Candida albicans [13]) [mm] | zone of inhibition at 30 µg/mL (Pseudomonas aeruginosa [14]) [mm] | zone of inhibition at 20 µg/mL (Escherichia coli [15]) [mm] | zone of inhibition at 20 µg/mL (Aspergillus niger [17]) [mm] | zone of inhibition at 10 µg/mL (Escherichia coli [18]) [mm] | zone of inhibition at 30 µg/mL (Bacillus subtilis [19]) [mm] | zone of inhibition at 10 µg/mL (Staphylococcus aureus [21]) [mm] | zone of inhibition at 10 µg/mL (Pseudomonas aeruginosa [22]) [mm] | zone of inhibition at 30 µg/mL (Escherichia coli [25]) [mm] | further results
1 | COc1ccc2[nH]c(C)c(Cc3nn4c(-c5ccoc5C)nnc4s3)c2c1 | 9.12 | 5.04 | 29.4 | 12.4 | 8.14 | 9.86 | 4.6 | 13.3 | 5.14 | 8.38 | 33.49 | 13.1 | 14.6 | 9.1 | 9.06 | 5.12 | 13.2 | 4.89 | 4.92 | 13.8 | Activity (Mus musculus [12]): 9.18%; inhibition in vivo at 20 mg/kg (Rattus norvegicus [16]): 19.7%; inhibition in vivo at 20 mg/kg (Rattus norvegicus [20]): 24.8%; inhibition in vivo at 20 mg/kg (Rattus norvegicus [23]): 31.2%; Activity (Mus musculus [24]): 23.17%
2 | COc1ccc(Cl)c(-c2nnc3sc(-c4cc(C)nc5ccccc45)nn23)c1 | 12.1 | 6.18 | 24.1 | 18.5 | 10.3 | 13.8 | 7.06 | 16.1 | 5.62 | 11.1 | 21.06 | 18.8 | 16.1 | 9.12 | 12.6 | 5.16 | 16.4 | 6.89 | 5.31 | 16.7 | Activity (Mus musculus [12]): 7.6%; inhibition in vivo at 20 mg/kg (Rattus norvegicus [16]): 8.68%; inhibition in vivo at 20 mg/kg (Rattus norvegicus [20]): 20.2%; inhibition in vivo at 20 mg/kg (Rattus norvegicus [23]): 27.4%; Activity (Mus musculus [24]): 12.65%
3 | Cc1occc1-c1nnc2sc(Cc3c[nH]c4ccccc34)nn12 | 8.19 | 5.38 | 26.5 | 13.2 | 8.9 | 9.3 | 5.67 | 13.5 | 5.6 | 8.75 | 35.33 | 12.7 | 13.5 | 9.18 | 8.74 | 5.78 | 13.8 | 5.12 | 4.85 | 13.6 | Activity (Mus musculus [12]): 6.66%; inhibition in vivo at 20 mg/kg (Rattus norvegicus [16]): 16%; inhibition in vivo at 20 mg/kg (Rattus norvegicus [20]): 21.5%; inhibition in vivo at 20 mg/kg (Rattus norvegicus [23]): 30%; Activity (Mus musculus [24]): 22.22%
4 | COc1ccc(Cc2nnc3sc(-c4ccnc(F)c4)nn23)cc1OC | 13.8 | 8.14 | 16.7 | 21 | 14.9 | 14.8 | 7.64 | 19.2 | 7.14 | 14.4 | 22.66 | 21.7 | 19.3 | 14.4 | 12.4 | 7.96 | 19.3 | 7.1 | 8.21 | 19.3 | Activity (Mus musculus [12]): 2.83%; inhibition in vivo at 20 mg/kg (Rattus norvegicus [16]): 11.1%; inhibition in vivo at 20 mg/kg (Rattus norvegicus [20]): 14.3%; inhibition in vivo at 20 mg/kg (Rattus norvegicus [23]): 21.5%; Activity (Mus musculus [24]): 10.3%
5 | Cc1occc1-c1nnc2n1NC(c1cccn1C)S2 (centres undefined) | 6.23 | 4.5 | 21.5 | 13.7 | 7.9 | 8.06 | 4.52 | 11.2 | 4.93 | 7.48 | 21.96 | 13.2 | 13.2 | 7.19 | 8.08 | 4.11 | 11.4 | 4.42 | 4.36 | 12.1 | Activity (Mus musculus [12]): 7.55%; inhibition in vivo at 20 mg/kg (Rattus norvegicus [16]): 14.6%; inhibition in vivo at 20 mg/kg (Rattus norvegicus [20]): 18.9%; inhibition in vivo at 20 mg/kg (Rattus norvegicus [23]): 22.4%; Activity (Mus musculus [24]): 16.8%
6 | Cc1occc1-c1nnc(S)n1N | 8.16 | 3 |  | 13.5 | 9.16 | 6.82 | 5.8 | 11.3 | 3.27 | 8.94 |  | 12.4 | 12.8 | 9.16 | 6.94 | 6.74 | 11.2 | 5.46 | 6.12 | 12.8 | 
7 | O=C(N[C@H](CO)[C@H](O)c1ccc([N+](=O)[O-])cc1)C(Cl)Cl [CHLORAMPHENICOL] |  |  |  |  |  |  |  | 26.1 |  |  |  |  | 25.4 |  |  |  | 24.6 |  |  | 23.7 | 
8 | NCC[C@H](O)C(=O)N[C@@H]1C[C@H](N)[C@@H](O[C@H]2O[C@H](CN)[C@@H](O)[C@H](O)[C@H]2O)[C@H](O)[C@H]1O[C@H]1O[C@H](CO)[C@@H](O)[C@H](N)[C@H]1O [AMIKACIN] |  |  |  |  |  |  |  |  |  |  |  |  | 23 |  |  |  |  |  |  |  | 
9 | COC1=CC(=O)C[C@@H](C)[C@]12Oc1c(Cl)c(OC)cc(OC)c1C2=O [GRISEOFULVIN] |  |  |  | 23.1 |  |  |  |  |  |  |  | 24.7 |  |  |  |  |  |  |  |  | 
10 | COc1ccc(Cc2nnc(S)n2N)cc1OC | 7.14 | 2.76 |  | 10.7 | 6.76 | 5.14 | 5.06 | 9.52 | 2.67 | 7.26 |  | 11 | 8.24 | 7.58 | 4.92 | 4.86 | 9.83 | 4.72 | 5.06 | 10.1 | 
11 | CN[C@H](CC(C)C)C(=O)N[C@H]1C(=O)N[C@@H](CC(N)=O)C(=O)N[C@H]2C(=O)N[C@H]3C(=O)N[C@H](C(=O)N[C@H](C(=O)O)c4cc(O)cc(O)c4-c4cc3ccc4O)[C@H](O)c3ccc(c(Cl)c3)Oc3cc2cc(c3O[C@@H]2O[C@H](CO)[C@@H](O)[C@H](O)[C@H]2O[C@H]2C[C@](C)(N)[C@H](O)[C@H](C)O2)Oc2ccc(cc2Cl)[C@H]1O [VANCOMYCIN] |  |  |  |  |  |  |  |  |  |  |  |  |  |  |  |  | 23 |  |  |  | 
12 | COc1ccc(Cl)c(-c2nnc(S)n2N)c1 | 7.28 | 2.33 |  | 11 | 7.26 | 5.18 | 4.25 | 9.06 | 2.59 | 7.05 |  | 9.79 | 9.1 | 7.16 | 5.02 | 5.08 | 10.1 | 5.16 | 5.23 | 9.17 | 
13 | O=C([O-])Cc1ccccc1Nc1c(Cl)cccc1Cl.[Na+] [DICLOFENAC SODIUM] |  |  |  |  |  |  |  |  |  |  | 43.25 |  |  |  |  |  |  |  |  |  | Activity (Mus musculus [12]): 32.23%; Activity (Mus musculus [24]): 38.15%
14 | CCCCC1C(=O)N(c2ccccc2)N(c2ccccc2)C1=O [PHENYLBUTAZONE] |  |  | 40.8 |  |  |  |  |  |  |  |  |  |  |  |  |  |  |  |  |  | inhibition in vivo at 20 mg/kg (Rattus norvegicus [16]): 21.2%; inhibition in vivo at 20 mg/kg (Rattus norvegicus [20]): 33.6%; inhibition in vivo at 20 mg/kg (Rattus norvegicus [23]): 45.4%
